This is an account of results in ChEMBL document CHEMBL4387709, “Discovery of Quinoline Analogues as Potent Antivirals against Enterovirus D68 (EV-D68)” (J Med Chem, 2019).

The test system of one series is A 172. The experiment in a line: Cytotoxicity against human A172 cells after 3 days by neutral red dye-based photometric method. The settings on record: a 172, 72 h. In kind it is cell-based. The procedure, abridged: (§1)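 Uninfected cells run as in the CPE assay (33 °C, 3 days, same media) with compound. Viability by neutral red staining and 540 nm absorbance. CC50 from dose-response curves, triplicate experiments.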

Series [1] concerns enterovirus D68. The experiment in a line: Antiviral activity against Enterovirus D68 US/MO/14-18947 infected in human A172 cells assessed as inhibition of virus-induced cytopathic effect incubated for 5 mins under shaking condition and measured after 3 days by neutral red dye-based photometric method. The note with it: Enterovirus D, US/MO/14-18947, A 172. In kind it is functional, organism-based. Put shortly:
(§2)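 A172 cells (DMEM, 10% FBS) grown ~90% confluent, infected with EV-D68 at ~MOI 0.3 in DMEM/2% FBS/30 mM MgCl2 and kept at 33 °C. P/S and compounds added 1 h later. Brief orbital shaking, then 3-day incubation. Neutral red staining with 540 nm absorbance. EC50 from best-fit dose-response curves in triplicate.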

Series [2] concerns RD. Put plainly: Inhibition of 2C protein in Enterovirus D68 US/KY/14-18953 infected in human RD cells assessed as reduction of VP1 expression at 3 uM measured at 9 hrs post infection by DAPI-staining based microscopy. In kind it is cell-based. Put shortly: (§3)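 Fixed at 9 hpi (4% formaldehyde), 0.2% Triton X-100 permeabilized, blocked with 10% bovine serum. Stained with rabbit anti-VP1 plus Alexa-488 secondary, nuclei with 300 nM DAPI. Confocal microscopy.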

In a further series the test system is HeLa. Put plainly: Cytotoxicity against human HeLa cells after 3 days by neutral red dye-based photometric method. The note with it: 72 h. In kind it is cell-based. Put shortly:
as §1

In series [3] the test system is enterovirus D68. The experiment in a line: Antiviral activity against Enterovirus D68 US/KY/14-18953 infected in human SH-SY5Y cells assessed as inhibition of virus-induced cytopathic effect incubated for 5 mins under shaking condition and measured after 3 days by neutral red dye-based photometric method. The settings on record: Enterovirus D, US/KY/14-18953, SH-SY5Y. In kind it is functional, organism-based. The procedure, abridged:
(§4)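 Virus at ~MOI 1 applied to SH-SY5Y cells (50% DMEM/50% F-12, 10% FBS) at ~90% confluence in DMEM/2% FBS/30 mM MgCl2 at 33 °C. Compounds added after 1 h with 1% P/S, shaken ~5 min, incubated 3 days. Viability read by neutral red uptake (A540). EC50 fitted from dose-response, triplicate.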

For series [4], the system named is RD. Put plainly: Inhibition of 2C protein in Enterovirus D68 US/KY/14-18953 infected in human RD cells assessed as reduction of viral RNA level at 3 uM measured at 9 hrs post infection by RT-qPCR method relative to control. In kind it is cell-based. Put shortly:
(§5)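 DNase-treated. 1.2 µg reverse-transcribed with oligo(dT)18. qPCR run 95 °C 10 min, then 40 cycles of 95 °C 15 s/60 °C 60 s, with melt curve. Compared with DMSO control, one-way ANOVA, mean of two experiments ± SD.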
Background: In qPCR the cycle at which signal appears reflects the starting amount.

In series [5] the test system is enterovirus D68. The experiment in a line: Antiviral activity against Enterovirus D68 US/KY/14-18953 infected in human RD cells assessed as inhibition of virus-induced cytopathic effect incubated for 5 mins under shaking condition and measured after 3 days by neutral red dye-based photometric method. In kind it is functional, organism-based. The note with it: Enterovirus D, US/KY/14-18953, RD. Put shortly:
(§6)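 RD cells seeded one day ahead to ~90% confluence, PBS (Mg/Ca) wash, infected at ~MOI 0.01 with EV-D68 in DMEM/2% FBS/30 mM MgCl2 at 33 °C, 5% CO2. Compounds and 1% P/S added after 1 h. Plates shaken ~5 min, held 3 days, viable cells stained with neutral red (66 µg/ml), A540 read. EC50 from dose-response fits, triplicates.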
(In general: Cytopathic effects are the visible damage that an infection or toxin causes in cultured cells.)

The subject of another series is Influenza A virus. Put plainly: Antiviral activity against Influenza A virus (A/California/07/2009(H1N1)) at 10 uM after 2 days by plaque assay. In kind it is functional, organism-based.
The test system of series [6] is enterovirus D68. The experiment in a line: Antiviral activity against Enterovirus D68 US/MO/14-18947 infected in human RD cells assessed as inhibition of virus-induced cytopathic effect incubated for 5 mins under shaking condition and measured after 3 days by neutral red dye-based photometric method. In kind it is functional, organism-based. The note with it: Enterovirus D, US/MO/14-18947, RD. The procedure, abridged: as §6

Series [7] concerns RD. Put plainly: Inhibition of 2C protein in Enterovirus D68 US/KY/14-18953 infected in human RD cells assessed as reduction of VP1 expression at 3 uM measured at 9 hrs post infection by Western blot analysis. In kind it is cell-based. Put shortly: (§7)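 Equal protein separated and blotted to PVDF. Probed with rabbit anti-VP1 and mouse anti-GAPDH (1:3,000), HRP secondary, chemiluminescent detection. Mean of two independent experiments ± SD.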

Series [8] concerns enterovirus D68. The experiment in a line: Antiviral activity against Enterovirus D68 US/MO/14-18947 infected in human SH-SY5Y cells assessed as inhibition of virus-induced cytopathic effect incubated for 5 mins under shaking condition and measured after 3 days by neutral red dye-based photometric method. In kind it is functional, organism-based. The settings on record: Enterovirus D, US/MO/14-18947, SH-SY5Y. The procedure, abridged:
as §4

Another series has as its system SH-SY5Y. Put plainly: Cytotoxicity against human SH-SY5Y cells after 3 days by neutral red dye-based photometric method. In kind it is cell-based. The note with it: 72 h. The procedure, abridged:
as §1

For another series, the system named is A549. Put plainly: Cytotoxicity against human A549 cells after 3 days by neutral red dye-based photometric method. In kind it is cell-based. The settings on record: a549, 72 h. The procedure, abridged:
as §1

The test system of series [9] is RD. Put plainly: Inhibition of 2C protein in Enterovirus D68 US/KY/14-18953 infected in human RD cells assessed as reduction of VP1 expression at 1 uM measured at 9 hrs post infection by Western blot analysis. In kind it is cell-based. The procedure, abridged:
as §7
For orientation: In western blotting, separated proteins are transferred to a membrane and probed.

The nature of series [10]: Inhibition of sodium channel in rat dorsal root ganglia neurons assessed as reduction in veratridine-induced intracellular calcium influx at 20 to 50 uM after overnight incubation by Fura-2AM dye based fluorescence microscopy. In kind it is cell-based.
The test system of series [11] is enterovirus D68. The experiment in a line: Antiviral activity against Enterovirus D68 US/MO/14-18949 infected in human RD cells assessed as inhibition of virus-induced cytopathic effect incubated for 5 mins under shaking condition and measured after 3 days by neutral red dye-based photometric method. The settings on record: Enterovirus D, US/MO/14-18949, RD. In kind it is functional, organism-based. Put shortly: as §6

A further series relates to Influenza B virus. The experiment in a line: Antiviral activity against Influenza B virus (B/Brisbane/60/2008) at 10 uM after 2 days by plaque assay. In kind it is functional, organism-based.
Series [12] has as its system enterovirus D68. The experiment in a line: Antiviral activity against Enterovirus D68 […] infected in human RD cells assessed as inhibition of virus-induced cytopathic effect incubated for 5 mins under shaking condition and measured after 3 days by neutral red dye-based photometric method. The note with it: Enterovirus D. In kind it is functional, organism-based. Put shortly: as §6

The test system of series [13] is enterovirus D68. Put plainly: Antiviral activity against Enterovirus D68 US/KY/14-18953 infected in human A172 cells assessed as inhibition of virus-induced cytopathic effect incubated for 5 mins under shaking condition and measured after 3 days by neutral red dye-based photometric method. In kind it is functional, organism-based. The note with it: Enterovirus D, US/KY/14-18953, A 172. Put shortly: as §2

A short description of series [14]: Selectivity index, ratio of CC50 for human RD cells to EC50 for Enterovirus D68 US/KY/14-18953 infected in human RD cells. In kind it is toxicity, cell-based. The note with it: read-out: Ratio CC50/EC50.
Series [15] can be described thus: (§8) Cytotoxicity against human RD cells after 3 days by neutral red dye-based photometric method. In kind it is cell-based. The note with it: RD cells.
The test system of series [16] is RD. The series is described as §8. In kind it is cell-based. The note with it: rd, 72 h.
Series [17] deals with enterovirus D68. Put plainly: Antiviral activity against Enterovirus D68 US/IL/14-18956 infected in human RD cells assessed as inhibition of virus-induced cytopathic effect incubated for 5 mins under shaking condition and measured after 3 days by neutral red dye-based photometric method. In kind it is functional, organism-based. The note with it: Enterovirus D, US/IL/14-18956, RD. The procedure, abridged: as §6

The test system of series [18] is RD. The experiment in a line: Inhibition of 2C protein in Enterovirus D68 US/KY/14-18953 infected in human RD cells assessed as reduction of viral RNA synthesis at 1 uM measured at 9 hrs post infection by reagent-based RT-qPCR method relative to control. In kind it is cell-based. The procedure, abridged:
as §5

For series [19], the system named is RD. Put plainly: Inhibition of 2C protein in Enterovirus D68 US/KY/14-18953 infected in human RD cells assessed as reduction of VP1 expression at 1 uM measured at 9 hrs post infection by DAPI-staining based microscopy. In kind it is cell-based. Put shortly: as §3
Series [20] can be described thus: Inhibition of sodium channel in rat dorsal root ganglia neurons assessed as reduction in veratridine-induced intracellular calcium influx at 2 to 50 uM after overnight incubation by Fura-2AM dye based fluorescence microscopy. In kind it is cell-based.

SMILES strings stand for the structures. Calls of active or inactive are those of the source. The rule behind the calls is not given here.

For the compound `CCCCOc1cc(C(=O)NCCN(CC)CC)c2ccccc2n1` [DIBUCAINE], the 50% cytotoxic concentration (CC50) (as a rule, the concentration at which the toxic effect on the cells reaches its halfway point) was above 30000 nM in the series on A 172, 36000 nM with HeLa, above 30000 nM in the series with SH-SY5Y and 37500 nM in the series on A549. Besides, the concentration giving a half-maximal response (EC50) – broadly, the concentration that produces a half-maximal response – in the series on enterovirus D68 [1] stood at 1900 nM; in the series with enterovirus D68 [3] it was 1700 nM; in the series on enterovirus D68 [5] it was 5300 nM; in the series with enterovirus D68 [6] it was 3500 nM; in the series with enterovirus D68 [8], 1900 nM; in the series on enterovirus D68 [11], 2900 nM. For the same compound, the EC50 in the series with enterovirus D68 [12] stood at 2000 nM; in the series on enterovirus D68 [13] it was 3700 nM. For the same compound, the inhibition result in the series with RD [2] and with RD [7] was “Active” in each case. Also, in the series with RD [4], the inhibition (usually the percentage by which the read-out fell short of the control) is 80%. Besides, the outcome with Influenza A virus and in the series on Influenza B virus was inactive. Besides, in the series with RD [9], the inhibition result was “inactive”. For the same compound, in [10], the “inhibition (INH)” value was “Active”.

With `N=C(N)N` [GUANIDINE], in the series with enterovirus D68 [5], the concentration giving a half-maximal response (EC50) turned out to be 219000 nM. For the same compound, the selectivity ratio in series [14] was above 1.4. The half-maximal cytotoxic concentration (CC50) at 72 h in [15] is above 300000 nM.

As for `CCN(CC)CCNC(=O)c1cc(/C=C/c2ccccc2)nc2ccccc12`, the EC50 in the series on enterovirus D68 [5] worked out at 800 nM. For the same compound, the selectivity ratio in series [14] was determined as 14.4. In the series with RD [16], this compound returned a CC50 of 11500 nM.

Regarding `CN(C)CCNC(=O)c1cc(-c2cccs2)nc2ccccc12`, the CC50 with A 172 worked out at 73800 nM; in the series on HeLa, 51200 nM; in the series with SH-SY5Y, 136000 nM; with A549, 98800 nM. Further, the EC50 was 100 nM in the series on enterovirus D68 [1]; 60 nM in the series with enterovirus D68 [17]; 100 nM in the series on enterovirus D68 [3]; 40 nM in the series on enterovirus D68 [5]; 60 nM in the series with enterovirus D68 [6]; 10 nM with enterovirus D68 [8]. The 50% effective concentration (EC50) was 50 nM in the series with enterovirus D68 [11], 50 nM in the series on enterovirus D68 [12] and 20 nM in the series on enterovirus D68 [13]. In addition, the inhibition with RD [18] was above 99%. Further, the inhibition result with RD [19] and with RD [9] was “Active” in each case. Further, the outcome in the series with Influenza A virus and with Influenza B virus was inactive.

With `CN(C)CCNC(=O)c1cc(-c2ccccc2)nc2ccccc12`, the CC50 in the series with A 172 was 88400 nM; in the series on HeLa it was 68700 nM; in the series with SH-SY5Y, above 300000 nM; in the series on A549 it was 121000 nM. Besides, the EC50 was determined as 300 nM with enterovirus D68 [1]; 200 nM in the series on enterovirus D68 [17]; 400 nM in the series on enterovirus D68 [3]; 400 nM in the series with enterovirus D68 [5]; 300 nM in the series on enterovirus D68 [6]; 200 nM in the series on enterovirus D68 [8]. Further, the EC50 with enterovirus D68 [11] amounted to 600 nM; in the series with enterovirus D68 [12], 600 nM; in the series on enterovirus D68 [13] it was 400 nM. Besides, the inhibition with RD [18] is above 99%. For the same compound, the inhibition result in the series with RD [19] and with RD [9] was “Active” each time. Further, the “inhibition (INH)” value in series [20] is “Not Active”. The result in the series on Influenza A virus and in the series on Influenza B virus was inactive.
